Test results from ChEMBL document CHEMBL1149105, “3-(4-phenoxyphenyl)pyrazoles: a novel class of sodium channel blockers” (J Med Chem, 2004).

Columns and labels:
[1] = target: T1, Sodium channel protein type 4 subunit alpha (Homo sapiens, UniProt P35499); assay: Relative affinity for inactivated and resting human SkM1 expressed in HEK293 cells; assay type: cell-based
Target sequence in this assay (P35499 whole entry, looked up): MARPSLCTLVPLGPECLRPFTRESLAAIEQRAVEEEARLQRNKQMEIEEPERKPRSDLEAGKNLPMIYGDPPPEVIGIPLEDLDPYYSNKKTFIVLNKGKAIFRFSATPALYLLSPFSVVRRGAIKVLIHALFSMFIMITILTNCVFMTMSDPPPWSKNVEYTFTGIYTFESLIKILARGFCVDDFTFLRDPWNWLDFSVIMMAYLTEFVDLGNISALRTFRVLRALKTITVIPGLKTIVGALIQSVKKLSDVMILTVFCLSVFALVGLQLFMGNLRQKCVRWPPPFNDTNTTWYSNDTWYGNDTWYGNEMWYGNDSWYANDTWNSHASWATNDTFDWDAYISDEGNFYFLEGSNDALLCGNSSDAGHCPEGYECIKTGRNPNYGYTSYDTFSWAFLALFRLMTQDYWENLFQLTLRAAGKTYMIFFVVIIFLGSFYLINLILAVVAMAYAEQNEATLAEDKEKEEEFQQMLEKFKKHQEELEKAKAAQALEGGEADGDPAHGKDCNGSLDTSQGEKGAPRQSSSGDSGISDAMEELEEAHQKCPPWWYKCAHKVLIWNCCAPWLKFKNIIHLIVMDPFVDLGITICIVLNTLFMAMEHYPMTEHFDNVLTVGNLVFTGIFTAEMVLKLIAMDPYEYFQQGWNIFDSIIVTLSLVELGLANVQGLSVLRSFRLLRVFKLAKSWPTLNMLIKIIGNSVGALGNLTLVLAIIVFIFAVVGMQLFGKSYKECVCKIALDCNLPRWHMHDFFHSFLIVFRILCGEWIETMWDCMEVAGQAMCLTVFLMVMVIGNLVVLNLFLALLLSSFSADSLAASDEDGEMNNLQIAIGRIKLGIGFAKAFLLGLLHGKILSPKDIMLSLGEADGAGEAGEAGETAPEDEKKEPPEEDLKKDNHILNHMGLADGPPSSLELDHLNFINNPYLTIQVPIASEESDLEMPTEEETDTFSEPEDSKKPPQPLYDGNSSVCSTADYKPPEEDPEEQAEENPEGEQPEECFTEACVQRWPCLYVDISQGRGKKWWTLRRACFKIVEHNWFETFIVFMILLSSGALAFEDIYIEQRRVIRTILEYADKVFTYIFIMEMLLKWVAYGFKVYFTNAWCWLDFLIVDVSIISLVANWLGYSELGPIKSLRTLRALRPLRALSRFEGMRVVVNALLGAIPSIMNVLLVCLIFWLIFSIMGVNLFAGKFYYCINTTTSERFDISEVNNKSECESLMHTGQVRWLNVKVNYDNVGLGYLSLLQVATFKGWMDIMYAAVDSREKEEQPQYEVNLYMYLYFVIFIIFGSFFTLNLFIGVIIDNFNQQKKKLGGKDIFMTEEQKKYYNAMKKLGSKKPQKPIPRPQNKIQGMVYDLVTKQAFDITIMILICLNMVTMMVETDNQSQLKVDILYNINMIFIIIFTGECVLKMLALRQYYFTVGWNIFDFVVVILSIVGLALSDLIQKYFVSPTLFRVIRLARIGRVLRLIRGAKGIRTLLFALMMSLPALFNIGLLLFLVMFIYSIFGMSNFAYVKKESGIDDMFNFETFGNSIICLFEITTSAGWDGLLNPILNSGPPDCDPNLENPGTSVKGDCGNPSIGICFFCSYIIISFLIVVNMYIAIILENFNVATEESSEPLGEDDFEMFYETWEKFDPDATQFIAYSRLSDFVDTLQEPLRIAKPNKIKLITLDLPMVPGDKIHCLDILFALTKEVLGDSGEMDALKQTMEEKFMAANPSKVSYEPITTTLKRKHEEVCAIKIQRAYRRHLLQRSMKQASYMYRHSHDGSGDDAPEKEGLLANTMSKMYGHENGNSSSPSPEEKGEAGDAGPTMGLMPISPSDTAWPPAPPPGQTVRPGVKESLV

[2] = target: T1, Sodium channel protein type 4 subunit alpha; assay: Affinity for resting human SkM1 sodium channel expressed in HEK293 cells; assay type: cell-based
Outline: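 Tonic block was measured by whole-cell patch clamp on hSkM1-expressing HEK-293 cells at room temperature. Cells were held at -120 mV, where all channels are resting, and depolarized to 0 mV. Peak current was compared between control and 3 μM antagonist applied by flow pipes from DMSO stock. The fractional response gave Kr = FR/(1−FR)·[antag], with slope n = 1. Mean ± SEM, n = 3–4.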
Target sequence in this assay (P35499 whole entry, looked up): as above

[3] = target: T1, Sodium channel protein type 4 subunit alpha; assay: Affinity for inactive human SkM1 sodium channel expressed in HEK293 cells; assay type: cell-based
Outline: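 Whole-cell voltage clamp at room temperature on HEK-293 cells stably expressing hSkM1, recorded 3–4 days after plating. Cells were held at -120 mV. 10–12 conditioning prepulses (3 s, 10 mV steps) were each followed by a 5 ms test pulse to 0 mV at 1/7 s. Boltzmann V1/2 and k were taken without and with drug (final 0.003–10 μM, ≤0.1% DMSO). Ki came from the modified Bean equation. Mean ± SEM, n = 3–4.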
Target sequence in this assay (P35499 whole entry): as the sequence (P35499 whole entry, looked up) above

[4] = target: T1, Sodium channel protein type 4 subunit alpha; conditions: HEK293
Target sequence in this assay (P35499 whole entry, looked up): as above

Row | Ratio [1] | Kr [2] | Ki [3] | Kr [4] | Compound
1 | 150 | 27 µM | 180 nM |  | NC(=O)N/N=C/c1ccc(Oc2ccc(F)cc2)cc1
2 | 400 | 10 µM | 25 nM |  | NC(=O)n1ccc(-c2ccc(Oc3ccc(F)cc3F)cc2)n1
3 | 76 | 26 µM | 340 nM |  | CN(C)C(=O)n1ccc(-c2ccc(Oc3ccc(F)cc3)cc2)n1
4 | 30 | 21 µM | 690 nM |  | Cn1ccc(-c2ccc(Oc3ccc(F)cc3)cc2)n1
5 | 226 | 7 µM | 31 nM |  | NC(=O)n1ccc(-c2ccc(Oc3ccc([N+](=O)[O-])cc3)cc2)n1
6 | 140 | 21 µM | 150 nM |  | CNC(=O)n1ccc(-c2ccc(Oc3ccc(F)cc3)cc2)n1
7 | 85 | 17 µM | 200 nM |  | Fc1ccc(Oc2ccc(-c3cc[nH]n3)cc2)cc1
8 | 85 | 1440 µM | 17000 nM |  | Nc1nnc(-c2cccc(Cl)c2Cl)c(N)n1 [LAMOTRIGINE]
9 | 9 | 710 µM | 81000 nM |  | COc1ccc(-c2cc[nH]n2)cc1
10 | 143 | 5 µM | 35 nM |  | NC(=O)n1ccc(-c2ccc(Oc3ccccc3)cc2)n1
11 | 67 | 16 µM | 240 nM |  | c1ccc(Oc2ccc(-c3cc[nH]n3)cc2)cc1
12 | 194 | 6 µM | 31 nM |  | NC(=O)n1ccc(-c2ccc(Oc3ccc(F)cc3)cc2)n1
13 | 18 | 1110 µM | 61000 nM |  | c1ccc(-c2cc[nH]n2)cc1
14 | 26 | 620 µM | 24000 nM |  | O=C1NC(=O)C(c2ccccc2)(c2ccccc2)N1 [PHENYTOIN]
15 | 14 |  | 52000 nM | 720 µM | NC(=O)N1c2ccccc2C=Cc2ccccc21 [CARBAMAZEPINE]
